{"source": "paper PMC6153967", "about": "(CNS Drugs, 2018)", "key": {"[1]": {"type": "in vivo, human", "conditions": "drug-naïve", "summary_of_the_method": "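CSF came from 64 untreated patients with cognitive deficits (MMSE 15–30). Sampling: lumbar puncture at L3–L5, supine, atraumatic needle, 8–11 a.m. Spun 5 min at 2000 rpm at room temperature, aliquoted into polypropylene, stored at –80 °C. Samples were derivatized with EDC/TFEA for 30 min at room temperature and centrifuged. The supernatant went to LC–MS/MS. Identity was set by retention time and two transition ions against reference standard. LOQ 0.1 ng/ml; range 0.1–1000 ng/ml.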"}, "[2]": {"type": "in vivo, human", "conditions": "tramiprosate 150 mg BID, week 78", "summary_of_the_method": "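Retrospective lumbar CSF from six patients with AD in the phase III trial, sampled at week 78 of dosing. The metabolite was quantified by a validated LC–MS/MS method in a separate bioanalytical laboratory.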"}, "[3]": {"target": "Recombinant human Aβ42 peptide (Homo sapiens, UniProt P05067)", "sequence (P05067 672-713)": "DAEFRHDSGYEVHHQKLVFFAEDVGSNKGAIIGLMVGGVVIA", "test": "IMS–MS anti-Aβ42 oligomer activity", "type": "biochemical", "conditions": "for Inhibition of Aβ42 oligomer formation (in words): 1000:1, 24 h in vitro", "summary_of_the_method": "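Recombinant human Aβ42 was reconstituted in LC–MS-grade water as a 5 mg/ml stock and diluted to 22 pmol/µl final. Test compound in water was diluted to […] and 22,000 pmol/µl solutions for 100- and 1000-fold molar excess. Mixtures were incubated at room temperature for 0, 4 and 24 h. Samples were analysed by direct infusion on a traveling-wave IMS Q-TOF: positive sensitivity mode, m/z 500–4000, with drift times used to resolve monomer and oligomers.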"}, "[4]": {"test": "Oral and intravenous pharmacokinetics in Sprague Dawley rats", "type": "in vivo", "conditions": "male, rat, plasma, 10 mg/kg; for Vd: intravenous 10 mg/kg", "summary_of_the_method": "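Fasted male Sprague Dawley rats, n = 3 per group, received test compound in saline orally by gavage (30 mg/kg) or as an IV bolus (10 mg/kg). Serial blood was drawn at 0.25, 0.5, 1, 2, 4, 8 and 24 h into K2EDTA and centrifuged to plasma. Plasma was stored at –80 °C and assayed by LC–MS/MS. Parameters were calculated from mean concentration–time curves.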"}, "[5]": {"test": "Brain penetration after single oral dose in Sprague Dawley rats", "type": "in vivo, male Sprague Dawley rats", "conditions": "oral 30 mg/kg", "summary_of_the_method": "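Fasted male Sprague Dawley rats received test compound in saline by oral gavage at 30 mg/kg. Terminal plasma, CSF and brain were taken at 1, 2, 6 and 24 h, three rats per time point. Brains were perfused to remove blood before processing. All matrices were assayed by LC–MS/MS. AUC ratios were derived from mean concentration–time curves.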"}, "[6]": {"conditions": "ref Alzheon, data on file, cited from earlier work"}, "[7]": {"conditions": "cited from earlier work"}, "[8]": {"conditions": "tramiprosate phase III NA trial; cited from earlier work"}, "[9]": {"conditions": "both phase III trials, subjects receiving active drug; cited from earlier work"}}, "note": "Several values for one entry are separate records, joined by “and”; a condition that tells them apart may be missing. Equal values may be shown once. Read-outs that look alike come from different tables or passages of the source."}
{"compound": "O=C(O)CCS(=O)(=O)O", "note": "[3-SPA, 3-sulfopropanoic acid]", "values": [{"measurement": "Concentration of 3-SPA in CSF, median", "setting": "[1]; all patients", "result": "1.7 ng/ml and 10.8 nM"}, {"measurement": "Concentration of 3-SPA in CSF, median", "setting": "[1]; female", "result": "1.6 ng/ml and 10.4 nM"}, {"measurement": "Concentration of 3-SPA in CSF, minimum–maximum", "setting": "[1]; female", "result": "0.6–4.3 ng/ml and 4.2–27.7 nM"}, {"measurement": "Concentration of 3-SPA in CSF, mean ± SD", "setting": "[1]; female (N 37)", "result": "1.7 ± 0.7 ng/ml and 11.2 ± 4.4 nM"}, {"measurement": "Concentration of 3-SPA in CSF, median", "setting": "[1]; male", "result": "1.7 ng/ml and 11.1 nM"}, {"measurement": "Concentration of 3-SPA in CSF, minimum–maximum", "setting": "[1]; male", "result": "0.8–3.8 ng/ml and 5.5–24.7 nM"}, {"measurement": "Concentration of 3-SPA in CSF, mean ± SD", "setting": "[1]; male (N 27)", "result": "1.9 ± 0.6 ng/ml and 12.5 ± 4.1 nM"}, {"measurement": "concentration at 78 week", "setting": "[2]; human, CSF, oral, 150 mg BID, Minimum–maximum 3-SPA concentration in CSF", "result": "0.112 to 0.232", "unit": "µM"}, {"measurement": "Median 3-SPA concentration in CSF", "setting": "[2]", "result": "19.8 ng/ml and 128.6 nM"}, {"measurement": "Inhibition of Aβ42 oligomer formation (in words)", "setting": "[3]", "result": "Near complete prevention of formation of Aβ42 oligomers except for pentamers"}, {"measurement": "Aβ42 oligomer species not inhibited", "setting": "[3]; 1000:1, after 4 h incubation", "result": "dimers, trimers, and pentamers"}, {"measurement": "Aβ42 oligomer species not inhibited", "setting": "[3]; 1000:1, after 24 h incubation", "result": "pentamers"}, {"measurement": "clearance", "setting": "[4]", "result": 2.7, "unit": "L/h/kg"}, {"measurement": "Vd", "setting": "[4]; Vss", "result": 12.9, "unit": "L/kg"}, {"measurement": "Vd", "setting": "[4]; Vz", "result": 43.6, "unit": "L/kg"}, {"measurement": "Brain/plasma AUC ratio (brain penetration)", "setting": "[5]", "result": 25.3, "unit": "%"}, {"measurement": "Sustained 3-SPA levels (plasma AUC)", "setting": "[6]; at 2000 mg/kg ALZ-801 NOAEL, 28-day rat study", "result": "180 millimolar (AUC in h × nM)"}]}
{"compound": "CC(C)[C@H](N)C(=O)NCCCS(=O)(=O)O", "note": "[ALZ-801]", "values": [{"measurement": "Improvement in brain penetration", "setting": "[7]; PK/PD projections using 14C tramiprosate", "result": "~ 30%"}, {"measurement": "NOAEL", "setting": "[6]; 1-month (28-day) rat study", "result": 2000, "unit": "mg/kg"}, {"measurement": "NOAEL", "setting": "[6]; 6-month rat study", "result": 1500, "unit": "mg/kg"}]}
{"compound": "NCCCS(=O)(=O)O", "note": "[Tramiprosate, reference compound]", "values": [{"measurement": "Inhibition of Aβ42 oligomer formation (in words)", "setting": "[3]", "result": "complete inhibition"}, {"measurement": "Steady-state brain penetration", "setting": "[7]", "result": "approximately 40%"}, {"measurement": "Estimated mean concentration in the brain", "setting": "[8]", "result": "~ 130 nM"}, {"measurement": "Cases of ARIA-E in brain MRI safety analyses", "setting": "[9]", "result": "no cases"}]}
